Only some compounds are listed: those with a hit (about 1.8% of all), similar ones and a draw of the others.
LANA-H2B inh: blocks KSHV LANA binding to histone H2A/H2B | cell-free LANA-H2A/H2B peptide, fluorescence polarization | inhibition, % (test concentration not listed) | 320,000 tested, 0.6% active; in the data active = inhibition mostly above about 10%, no sharp cut-off; inactive = mostly below about 6.7%
Target sequence (Q9QR71 whole entry, looked up): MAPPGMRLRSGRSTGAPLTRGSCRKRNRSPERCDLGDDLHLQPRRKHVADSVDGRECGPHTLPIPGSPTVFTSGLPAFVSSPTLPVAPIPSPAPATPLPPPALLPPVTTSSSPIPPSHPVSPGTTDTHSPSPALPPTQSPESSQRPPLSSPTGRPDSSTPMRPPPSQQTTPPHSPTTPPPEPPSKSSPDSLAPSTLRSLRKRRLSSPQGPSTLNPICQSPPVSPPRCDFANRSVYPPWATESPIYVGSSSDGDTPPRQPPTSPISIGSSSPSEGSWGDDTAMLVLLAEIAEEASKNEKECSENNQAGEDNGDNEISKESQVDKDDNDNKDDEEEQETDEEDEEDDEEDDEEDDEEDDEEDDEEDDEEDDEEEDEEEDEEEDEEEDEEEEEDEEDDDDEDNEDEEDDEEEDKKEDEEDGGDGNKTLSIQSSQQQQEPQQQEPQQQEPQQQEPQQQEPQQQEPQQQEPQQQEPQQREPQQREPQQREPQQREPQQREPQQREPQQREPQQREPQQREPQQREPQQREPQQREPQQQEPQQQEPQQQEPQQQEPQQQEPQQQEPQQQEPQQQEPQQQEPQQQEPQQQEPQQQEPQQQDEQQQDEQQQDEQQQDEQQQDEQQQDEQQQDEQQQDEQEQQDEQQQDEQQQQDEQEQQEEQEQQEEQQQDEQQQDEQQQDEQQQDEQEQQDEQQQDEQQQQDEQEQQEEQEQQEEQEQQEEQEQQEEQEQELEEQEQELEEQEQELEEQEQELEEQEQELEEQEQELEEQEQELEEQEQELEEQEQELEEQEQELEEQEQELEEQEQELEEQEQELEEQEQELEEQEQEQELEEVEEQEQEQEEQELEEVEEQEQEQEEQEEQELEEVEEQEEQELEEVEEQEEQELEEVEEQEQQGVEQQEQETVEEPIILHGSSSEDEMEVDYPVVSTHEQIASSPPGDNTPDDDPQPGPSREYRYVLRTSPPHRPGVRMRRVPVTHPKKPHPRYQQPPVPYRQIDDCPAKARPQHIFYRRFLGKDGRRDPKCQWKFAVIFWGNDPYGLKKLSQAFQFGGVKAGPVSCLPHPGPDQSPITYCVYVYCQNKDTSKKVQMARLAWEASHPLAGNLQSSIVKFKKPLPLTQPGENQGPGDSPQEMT
HDAC3 inh: inhibitors of human histone deacetylase 3. 320,000 tested, 0.15% active. O15379. recombinant HDAC3, fluorogenic peptide/trypsin coupled, fluorescence. inhibition, % at 8.3 µM; in the data active = inhibition above about 26%, passing the limit was not always enough; inconclusive = no clear call, values can overlap the other calls
AI-2 QS modul: modulators of Vibrio harveyi AI-2 quorum sensing system. AID 2094. activity change, % at 7.5 µM. Vibrio harveyi JMH597 AI-2 luminescence/OD600 ratio, 9 h; stronger effect = lower value; strain lacks LuxN and CqsS sensors; 0 = neutral-control median. 300,000 tested, 0.4% active; in the data active = activity change below about -75%, passing the limit was not always enough; inconclusive = no clear call, values can overlap the other calls;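 note: luminescence divided by OD600 gain over 9 h not by final OD600 alone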
Bfl-1 A1 inh: inhibitors of the anti-apoptotic protein A1, read as caspase activation | 330,000 tested, 0.066% active | AID 2462 | caspase activation, % (test concentration not listed) | MEF A1-2A-BIM cells, Caspase-Glo 3/7 luminescence, 3 h; percent of clofoctol response, vehicle zero;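 active = over half of replicate activation scores above 10%, or exactly half above 10 with the replicate mean above 10; inconclusive = replicate mean below 10 yet half the replicates above 10; inactive = over half of replicates below 10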
HKDC1 inhibitor: inhibitors of human hexokinase HKDC1 | recombinant HKDC1, G6PDH/diaphorase resazurin coupled fluorescence | inhibition, % at 20 µM | 340,000 tested, 0.16% active | AID 493160;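 active = inhibition above about 35% when tested at 20 µM, limit read from the data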;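 note: plate controls were DMSO wells with enzyme for no effect and DMSO wells lacking enzyme for full effect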
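Assay system: in-house recombinant HK5 (HKDC1) enzyme. Input: HKDC1 at 5 µg/mL. Medium: Tris pH 8.0 buffer with MgCl2, Tween-20, BSA, BME. Dosing: single 20 µM dose. Schedule: 90 min reaction incubation at room temperature, dark. Signal: resazurin-to-resorufin fluorescence via G6PDH and diaphorase coupling, 525/613 nm. Controls: DMSO-enzyme wells negative, buffer-substituted wells positive.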
ATG4B inh: blocks human ATG4B protease cleavage of LC3 substrate; ATG4B cleavage of LC3-PLA2, NBD-HPC fluorescence, 1 h; inhibition, % at 8.33 µM; AID 504462; 340,000 tested, 0.51% active; Q9Y4P1; in the data active = inhibition above about 40%
* = called active by the depositor; ? = inconclusive; nt = no result given; + = active, no number.

SMILES	LANA-H2B inh	HDAC3 inh	AI-2 QS modul	Bfl-1 A1 inh	HKDC1 inhibitor	ATG4B inh
CN(C(=O)OC(C)(C)C)[C@H](Cc1ccccc1)C(=O)N[C@H]1CCCCNC1=O	nt	nt	nt	nt	-7	-8
C#CCOCCOCCOCCNc1nc(N2CCN(C(=O)CCCCCCCCCCNC(=O)[C@H]([C@@H](C)CC)n3cc(CCCCCN)nn3)CC2)nc(N2CCN(C(=O)CCCCCCCCCCNC(=O)[C@@H]([C@H](C)CC)n3cc(CCCCCN)nn3)CC2)n1	-34	12	nt	6.6*	nt	nt
Cc1sc2ncnc(SCC(=O)N3CCN(C(=O)c4ccco4)CC3)c2c1C	nt	nt	32	nt	-1	4
N/C(=N\OC(=O)/C=C/c1ccccc1)c1ccccn1	2	1	-36	-8	-5	0
CCCN(CCC)Cc1c(C(=O)N/N=C/c2c[nH]c3ccccc23)nnn1-c1nonc1N	7	32*	2	0	9	-14
CCn1c(SCC(=O)N2CCOCC2)nc2c([nH]c3ccccc32)c1=O	3	-2	12	1	-8	-1
Cc1cc(NC(=O)CCSc2ccccc2)ccc1Br	-6	4	-87*	1	-1	-6
Nc1cccc(C(=O)c2ccccc2C(=O)O)c1	nt	nt	nt	nt	16	10
COc1ccc(-c2nnc(SCc3ccccc3F)o2)cc1	7	-1	-55	-1	-9	25
COc1ccc(C(O)(C(C)C)C(CN2CCOCC2)c2ccc(Cl)cc2)cc1 (stereo not given)	0	2	-7	-1	2	-9
NC(=S)N/N=C/c1cn(CCC(=O)O)nc1-c1cccc(Br)c1	1	nt	1	0	-2	-2
Cc1cc(-c2csc(N)n2)c(C)n1CCc1ccccc1	8	-11	20	0	-4	11
CCCCCCCCCCOC(=O)Cn1c(COc2ccccc2)[n+](C)c2ccccc21	1	20	30	-1	1	16
Cc1cccc(OCCCC(=O)Nc2ccc3c(c2)OCO3)c1	-1	6	17	0	-12	-6
CCOc1cccc(C(=O)Nc2cccc(-c3nnc(-c4ccc(C)cc4)o3)c2)c1	-3	-5	17	20*	-5	-2
O=C(NNC(=S)NC(=O)c1cccnc1)c1ccc(F)cc1	-2	5	-84*	1	-8	-2
CN(C)S(=O)(=O)c1ccc(NC(=S)NC(=O)C2CCC2)cc1	4	3	-76*	0	-6	2
O=C(CCS(=O)(=O)c1ccccc1)Nc1ccc(S(=O)(=O)Nc2nccs2)cc1	0	5	nt	-3	-3	-2
O=C(N/N=C/c1ccc([N+](=O)[O-])o1)C(O)c1ccccc1 (stereo not given)	-3	-3	-89*	0	4	-7
O=C(CSc1ncnc2ccccc12)c1ccco1	1	40*	47	-1	-3	-2
Cc1cc(NC(=O)CSc2nnc(C3COc4ccccc4O3)n2N)no1 (stereo not given)	-1	-3	-77*	1	-9	-5
CCN(C(=O)COC(=O)c1cc(Cl)ccc1OC)c1c(N)n(Cc2ccccc2)c(=O)[nH]c1=O	39*	-1	nt	0	-5	-5
Cc1c(Cc2ccccc2)sc(/N=C/c2c(O)ccc3ccccc23)c1C(N)=O	-4	-19	59	0	6	52*
O=c1ccsc2ccccc12	nt	nt	nt	nt	-4	-8
CC1=NOC(=O)/C1=C\c1ccc(-c2ccc(Br)cc2C(=O)O)o1	3	2	50	0	-7	9
SMILES	LANA-H2B inh	HDAC3 inh	AI-2 QS modul	Bfl-1 A1 inh	HKDC1 inhibitor	ATG4B inh
CCCCN1CC(=O)N2[C@@H]3c4cc(OC)ccc4OC[C@@H]3[C@H](C(=O)OCC)[C@]2(C)C1=O	nt	nt	nt	nt	-1	nt
CN(C(=O)COC(=O)c1cc(S(=O)(=O)N2CCOCC2)ccc1F)C1CCS(=O)(=O)C1 (stereo not given)	-1	2	20	1	-5	-1
O=C1c2ccc3c4c(ccc(c24)C(=O)N1c1ccc(O)cc1)C(=O)N(c1ccc(O)cc1)C3=O	5	3	4	0	56*	-6
CCN1CCN(c2nc(N)c([N+](=O)[O-])c(Nc3ccc(C)cc3)n2)CC1	19*	-3	36	0	-4	-17
O=C(N/N=C1\CC2CC=CC12)c1ccc(COc2ccccc2)cc1 (stereo not given)	4	-4	18	0	-3	7
CC(C)Oc1ccc(S(=O)(=O)N2CCOCC2)cc1NC(=O)CC1OC(=O)c2ccccc21 (stereo not given)	16*	-3	nt	0	-12	-11
CC(c1ccccc1C(=O)O)c1cc(F)cc2ccccc12 (stereo not given)	nt	nt	nt	nt	1	-4
CCC1CCCCN1S(=O)(=O)c1ccc(NC(=O)c2nc(S(C)(=O)=O)ncc2Cl)cc1 (stereo not given)	-5	4	16	11*	14	1
CC(NC(=O)CCC(=O)NC(C)c1ccccc1)c1ccccc1 (stereo not given)	1	-2	12	0	-7	0
COc1ccc(NC(=O)CCOc2ccccc2C)cc1S(=O)(=O)N1CCCCC1	2	1	10	0	0	-19
COCCNCCCCOc1ccccc1-c1ccccc1	-1	-2	29	0	-13	7
O=C(COC(=O)c1ccccc1)Nc1ncc([N+](=O)[O-])s1	-1	-6	nt	-3	31	20
Cc1ccc(CNC(=O)CN(c2ccc(C(C)C)cc2)S(=O)(=O)c2c(C)noc2C)cc1	-6	0	18	-1	-1	3
CC1(C)CNC(=O)c2sc(NC(=O)c3ccccc3)nc2C1	18*	6	3	0	2	0
CC(C)CC(NC(=O)C1CCC(C)CC1)C(=O)Nc1ccc2c(c1)OCCO2 (stereo not given)	1	-16	13	0	0	-1
Cc1ccc(C(=O)NC(=S)NNC(=O)c2ccccc2)cc1	5	2	-150*	1	-7	2
[O-][n+]1c2ccccc2cc2ccccc21	18*	-47	15	0	-1	-1
O=C(COc1ccccc1)NCC(=O)N1CCCCCC1	50*	5	nt	0	-3	3
O=C(CSc1cccc[n+]1[O-])Nc1ccccc1Oc1ccccc1	+	3	10	-1	-9	2
C=CCNC(=S)NNC(=O)c1ccc(OCC(C)C)cc1	19*	0	5	0	6	1
CC(C)(C)OC(=O)NCCCC[C@H](NC(=O)c1[nH]cnc1C(=O)Nc1ccccc1)C(=O)OC(C)(C)C	0	37*	1	-1	0	-11
Cc1[nH]c2ccccc2c1C(=O)NS(=O)(=O)Nc1ccc(Cl)cc1	0	1	45	0	-3	-9
Cc1ccc(C)c(NC(=S)NCCSc2ccc(Cl)cc2)c1	3	-3	7	1	7	15
Cc1ccc(C(=O)CC(=O)COc2ccc(Cl)cc2)cc1	0	8	-79*	0	-13	-1
